# From ChEMBL document CHEMBL4196119, “Quinoxaline-Based Linear HCV NS3/4A Protease Inhibitors Exhibit Potent Activity against Drug Resistant Variants” (ACS Med Chem Lett, 2018)
# How the values were obtained:
# [1] = target: Hepatitis C virus serine protease, NS3/NS4A (Hepatitis C virus, UniProt A3EZI9+D2K2A8); assay: Inhibition of wild type HCV genotype 1a NS3/4A protease expressed in Escherichia coli BL21(DE3) using Ac-DE-Dap(QXL 520)-EE-Abu-psi-[COO]AS-C(5-FAMsp)-NH2 as substrate preincubated for 1 hr followed by substrate addition; design: species or system Hepatitis C virus subtype 1a
# Summary of the method: (§1)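 Enzyme inhibition constants (Ki) were determined against GT1a NS3/4A protease in three forms: wild type, R155K and D168A.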
# Hepatitis C virus [2] = assay: Selectivity ratio of EC50 for HCV genotype 1b Con1 harboring HCV genotype 1a H77 NS3 R155K mutant infected in human HuH7 cells to EC50 for HCV genotype 1b Con1 harboring HCV genotype 1a H77 wild type NS3 infected in human HuH7 cells; type: functional, Hepacivirus hominis, isolate Con1
# [3] = target: Hepatitis C virus serine protease, NS3/NS4A (Hepatitis C virus, UniProt A3EZI9+D2K2A8, D168A); assay: Inhibition of HCV genotype 1a NS3/4A protease D168A mutant expressed in Escherichia coli BL21(DE3) using Ac-DE-Dap(QXL 520)-EE-Abu-psi-[COO]AS-C(5-FAMsp)-NH2 as substrate preincubated for 1 hr followed by substrate addition; design: species or system Hepatitis C virus subtype 1a; summary of the method: as §1
# [4] = target: Hepatitis C virus serine protease, NS3/NS4A (Hepatitis C virus, UniProt A3EZI9+D2K2A8, R155K); assay: Inhibition of HCV genotype 1a NS3/4A protease R155K mutant expressed in Escherichia coli BL21(DE3) using Ac-DE-Dap(QXL 520)-EE-Abu-psi-[COO]AS-C(5-FAMsp)-NH2 as substrate preincubated for 1 hr followed by substrate addition; design: species or system Hepatitis C virus subtype 1a; summary of the method: as §1
# Hepatitis C virus [5] = assay: Selectivity ratio of EC50 for HCV genotype 1b Con1 harboring HCV genotype 1a H77 NS3 D168V mutant infected in human HuH7 cells to EC50 for HCV genotype 1b Con1 harboring HCV genotype 1a H77 wild type NS3 infected in human HuH7 cells; type: functional, Hepacivirus hominis, isolate Con1
# Hepatitis C virus [6] = assay: Selectivity ratio of EC50 for HCV genotype 1b Con1 harboring HCV genotype 1a H77 NS3 D168A mutant infected in human HuH7 cells to EC50 for HCV genotype 1b Con1 harboring HCV genotype 1a H77 wild type NS3 infected in human HuH7 cells; type: functional, Hepacivirus hominis, isolate Con1
# Hepatitis C virus [7] = assay: Selectivity ratio of EC50 for HCV genotype 1b Con1 harboring HCV genotype 1a H77 NS3 A156T mutant infected in human HuH7 cells to EC50 for HCV genotype 1b Con1 harboring HCV genotype 1a H77 wild type NS3 infected in human HuH7 cells; type: functional, Hepacivirus hominis, isolate Con1
# Hepatitis C virus [8] = assay: Antiviral activity against HCV genotype 1b Con1 harboring HCV genotype 1a H77 NS3 D168V mutant infected in human HuH7 cells assessed as inhibition of viral replication after 96 hrs by luciferase reporter gene assay; type: functional, organism-based, Hepacivirus hominis; details: isolate Con1, Huh-7, 96 h
# Summary of the method: (§2)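 Cell-based replicon antiviral assays against wild-type HCV and the R155K, A156T, D168A and D168V variants. Potency was expressed as EC50.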
# Hepatitis C virus [9] = assay: Antiviral activity against HCV genotype 1b Con1 harboring HCV genotype 1a H77 NS3 A156T mutant infected in human HuH7 cells assessed as inhibition of viral replication after 96 hrs by luciferase reporter gene assay; type: functional, organism-based, Hepacivirus hominis; details: isolate Con1, Huh-7, 96 h; summary of the method: as §2
# Hepatitis C virus [10] = assay: Antiviral activity against HCV genotype 1b Con1 harboring HCV genotype 1a H77 NS3 D168A mutant infected in human HuH7 cells assessed as inhibition of viral replication after 96 hrs by luciferase reporter gene assay; type: functional, organism-based, Hepacivirus hominis; details: isolate Con1, Huh-7, 96 h; summary of the method: as §2
# Hepatitis C virus [11] = assay: Antiviral activity against HCV genotype 1b Con1 harboring HCV genotype 1a H77 wild type NS3 infected in human HuH7 cells assessed as inhibition of viral replication after 96 hrs by luciferase reporter gene assay; type: functional, organism-based, Hepacivirus hominis; details: isolate Con1, Huh-7, 96 h; summary of the method: as §2
# Hepatitis C virus [12] = assay: Antiviral activity against HCV genotype 1b Con1 harboring HCV genotype 1a H77 NS3 R155K mutant infected in human HuH7 cells assessed as inhibition of viral replication after 96 hrs by luciferase reporter gene assay; type: functional, organism-based, Hepacivirus hominis; details: isolate Con1, Huh-7, 96 h; summary of the method: as §2
Compound,Ki [1] [nM],Ratio EC50 (Hepatitis C virus [2]),Ki [3] [nM],Ki [4] [nM],Ratio EC50 (Hepatitis C virus [5]),Ratio EC50 (Hepatitis C virus [6]),Ratio EC50 (Hepatitis C virus [7]),EC50 (Hepatitis C virus [8]) [nM],EC50 (Hepatitis C virus [9]) [nM],EC50 (Hepatitis C virus [10]) [nM],EC50 (Hepatitis C virus [11]) [nM],EC50 (Hepatitis C virus [12]) [nM]
CCc1nc2ccc(OC)cc2nc1O[C@@H]1C[C@H]2C(=O)N[C@]3(C(=O)NS(=O)(=O)C4CC4)C[C@H]3/C=C\CCCCC[C@H](NC(=O)OC(C)(C)C)C(=O)N2C1,2,5.5,91,3.1,28,19,29,,,,,
C=C[C@@H]1C[C@]1(NC(=O)[C@@H]1C[C@@H](Oc2nc3cc(OC)ccc3nc2C(F)(F)F)CN1C(=O)[C@@H](NC(=O)OC1CCCC1)C(C)(C)C)C(=O)NS(=O)(=O)C1(C)CC1,22,,516,22,,,,,,,,
C=C[C@@H]1C[C@]1(NC(=O)[C@@H]1C[C@@H](Oc2nc3cc(OC)ccc3nc2CC)CN1C(=O)[C@@H](NC(=O)OC1CCCC1)C(C)(C)C)C(=O)NS(=O)(=O)C1CC1,9.8,,350,15,,,,,,,,
C=C[C@@H]1C[C@]1(NC(=O)[C@@H]1C[C@@H]2CN1C(=O)[C@H](C(C)(C)C)NC(=O)O[C@@H]1C[C@H]1CCCCCc1nc3ccc(OC)cc3nc1O2)C(=O)NS(=O)(=O)C1(C)CC1,,,,,,,,5.3,200,11,0.12,1.9
C=C[C@@H]1C[C@]1(NC(=O)[C@@H]1C[C@@H](Oc2nc3cc(OC)ccc3nc2C)CN1C(=O)[C@@H](NC(=O)OC1CCCC1)C(C)(C)C)C(=O)NS(=O)(=O)C1CC1,9.2,4.8,144,9.6,15,10,16,150,164,101,10,48
C=C[C@@H]1C[C@]1(NC(=O)[C@@H]1C[C@@H](Oc2nc3cc(OC)ccc3nc2C(C)C)CN1C(=O)[C@@H](NC(=O)OC1CCCC1)C(C)(C)C)C(=O)NS(=O)(=O)C1(C)CC1,21,,1000,43,,,,,,,,
C=C[C@@H]1C[C@]1(NC(=O)[C@@H]1C[C@@H](Oc2nc3cc(OC)ccc3nc2C)CN1C(=O)[C@@H](NC(=O)OC(C)(C)C)C(C)(C)C)C(=O)NS(=O)(=O)C1CC1,18,,290,8.5,,,,,,,,
C=C[C@@H]1C[C@]1(NC(=O)[C@@H]1C[C@@H](Oc2nc3cc(OC)ccc3nc2Cl)CN1C(=O)[C@@H](NC(=O)OC(C)(C)C)C(C)(C)C)C(=O)NS(=O)(=O)C1(C)CC1,6.1,1.6,119,3.8,1.9,4.8,16,12,100,30,6.3,10
C=C[C@@H]1C[C@]1(NC(=O)[C@@H]1C[C@@H](Oc2nc3cc(OC)ccc3nc2CC)CN1C(=O)[C@@H](NC(=O)OC(C)(C)C)C(C)(C)C)C(=O)NS(=O)(=O)C1CC1,19,2.1,642,17,>21,>21,3,> 500,73,> 500,24,50
C=C[C@@H]1C[C@]1(NC(=O)[C@@H]1C[C@@H](Oc2nc3cc(OC)ccc3nc2C(F)(F)F)CN1C(=O)[C@@H](NC(=O)OC(C)(C)C)C(C)(C)C)C(=O)NS(=O)(=O)C1(C)CC1,46,,513,12,,,,,,,,
C=C[C@@H]1C[C@]1(NC(=O)[C@@H]1C[C@@H](Oc2nc3cc(OC)ccc3nc2Cl)CN1C(=O)[C@@H](NC(=O)OC(C)(C)C)C(C)(C)C)C(=O)NS(=O)(=O)C1CC1,7.8,1.5,128,2.2,1.8,5.8,16,12,107,38,6.6,10
C=C[C@@H]1C[C@]1(NC(=O)[C@@H]1C[C@@H](Oc2nc3cc(OC)ccc3nc2CC)CN1C(=O)[C@@H](NC(=O)OC1CCCC1)C(C)(C)C)C(=O)NS(=O)(=O)C1(C)CC1,6.9,,145,13,,,,,,,,
C=C[C@@H]1C[C@]1(NC(=O)[C@@H]1C[C@@H](Oc2nc3cc(OC)ccc3nc2Cl)CN1C(=O)[C@@H](NC(=O)OC1CCCC1)C(C)(C)C)C(=O)NS(=O)(=O)C1(C)CC1,3.9,8.7,51,5.2,7.4,8.1,53,23,163,25,3.1,27
C=C[C@@H]1C[C@]1(NC(=O)[C@@H]1C[C@@H](Oc2nc3cc(OC)ccc3nc2C)CN1C(=O)[C@@H](NC(=O)OC(C)(C)C)C(C)(C)C)C(=O)NS(=O)(=O)C1(C)CC1,14,,265,14,,,,,,,,
C=C[C@@H]1C[C@]1(NC(=O)[C@@H]1C[C@@H](Oc2nc3cc(OC)ccc3nc2C(C)C)CN1C(=O)[C@@H](NC(=O)OC(C)(C)C)C(C)(C)C)C(=O)NS(=O)(=O)C1CC1,32,,1090,49,,,,,,,,
C=C[C@@H]1C[C@]1(NC(=O)[C@@H]1C[C@@H](Oc2nc3cc(OC)ccc3nc2C(C)C)CN1C(=O)[C@@H](NC(=O)OC(C)(C)C)C(C)(C)C)C(=O)NS(=O)(=O)C1(C)CC1,29,,1180,27,,,,,,,,
C=C[C@@H]1C[C@]1(NC(=O)[C@@H]1C[C@@H](Oc2nc3cc(OC)ccc3nc2C(F)(F)F)CN1C(=O)[C@@H](NC(=O)OC1CCCC1)C(C)(C)C)C(=O)NS(=O)(=O)C1CC1,34,,703,26,,,,,,,,
C=C[C@@H]1C[C@]1(NC(=O)[C@@H]1C[C@@H](Oc2nc3cc(OC)ccc3nc2C(F)(F)F)CN1C(=O)[C@@H](NC(=O)OC(C)(C)C)C(C)(C)C)C(=O)NS(=O)(=O)C1CC1,87,,723,24,,,,,,,,
C=C[C@@H]1C[C@]1(NC(=O)[C@@H]1C[C@@H](Oc2nc3cc(OC)ccc3nc2C)CN1C(=O)[C@@H](NC(=O)OC1CCCC1)C(C)(C)C)C(=O)NS(=O)(=O)C1(C)CC1,7.1,6.2,140,10,13,10,19,59,87,45,4.5,28
C=C[C@@H]1C[C@]1(NC(=O)[C@@H]1C[C@@H](Oc2nc3cc(OC)ccc3nc2C(C)C)CN1C(=O)[C@@H](NC(=O)OC1CCCC1)C(C)(C)C)C(=O)NS(=O)(=O)C1CC1,17,,985,55,,,,,,,,
C=C[C@@H]1C[C@]1(NC(=O)[C@@H]1C[C@@H](Oc2nc3cc(OC)ccc3nc2CC)CN1C(=O)[C@@H](NC(=O)OC(C)(C)C)C(C)(C)C)C(=O)NS(=O)(=O)C1(C)CC1,16,,385,14,,,,,,,,
C=C[C@@H]1C[C@]1(NC(=O)[C@@H]1C[C@@H](Oc2nc3cc(OC)ccc3nc2Cl)CN1C(=O)[C@@H](NC(=O)OC1CCCC1)C(C)(C)C)C(=O)NS(=O)(=O)C1CC1,3.8,5.4,99,4.1,7.3,6.8,40,54,292,50,7.4,40
